Source: PubChem (several laboratories)
The list is not random: actives were taken first. Their share in the collection is about 2.9%.
SENP6 inh – SENP6 protease inhibition; Recombinant SENP6 catalytic domain, aminoluciferin luminescence; inhibition, % at 10 µM; actives 1.8% (n = 330,000);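 active = inhibition above about 50% at the single tested dose, limit read from the data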
Target sequence (Q9GZR1 628-1112 limits assumed): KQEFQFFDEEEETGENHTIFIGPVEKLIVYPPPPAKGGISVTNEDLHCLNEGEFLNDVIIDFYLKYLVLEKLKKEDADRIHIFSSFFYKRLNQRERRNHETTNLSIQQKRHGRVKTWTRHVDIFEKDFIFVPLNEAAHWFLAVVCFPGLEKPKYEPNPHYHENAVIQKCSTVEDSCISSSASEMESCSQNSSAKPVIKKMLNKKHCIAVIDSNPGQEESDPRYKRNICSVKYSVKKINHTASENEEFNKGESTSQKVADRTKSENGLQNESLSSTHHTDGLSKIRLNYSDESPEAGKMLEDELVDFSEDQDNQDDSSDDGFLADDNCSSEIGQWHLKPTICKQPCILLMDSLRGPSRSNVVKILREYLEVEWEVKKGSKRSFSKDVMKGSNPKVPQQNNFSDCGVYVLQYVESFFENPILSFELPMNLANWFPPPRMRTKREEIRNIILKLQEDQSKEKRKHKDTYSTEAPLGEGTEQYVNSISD
HSP90 refold inh – inhibitors of HSP90 luciferase refolding in rabbit reticulocyte lysate. inhibition, % at 5.6 µM. AID 1789. luciferase refolding luminescence, 3 h. actives 0.91% (n = 290,000);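 active = inhibition above the screen-wide mean plus 3 SD, computed separately per campaign, cut at about 16% in these data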;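 note: inhibitors lower the luminescence because luciferase stays unfolded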
SENP8 block-1 – SENP8 (human) protease inhibition; actives 0.64% (n = 360,000); recombinant SENP8, Nedd8 substrate fluorescence; inhibition, % at 20 µM; in the data active = inhibition mostly above about 40%, no sharp cut-off; inactive = mostly below about 27%
SENP7 inh – SENP7 protease inhibition | recombinant SENP7, Z-RLRGG-aminoluciferin luminescence, 40 min | Q9BQF6 | AID 434973 | actives 1.5% (n = 330,000) | inhibition, % at 5 µM;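 active = inhibition above about 50% at the single test dose, limit read from the data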
SENP8 block-2 – blocks the human protease SENP8 | purified SENP8, Z-RLRGG-aminoluciferin cleavage, luminescence | inhibition, % at 10 µM | actives 1.2% (n = 330,000) | AID 2540; in the data active = inhibition above about 50%
SENP1 inh – inhibitors of human SENP1 SUMO protease catalytic domain. actives 0.21% (n = 360,000). recombinant SENP1 catalytic domain, CyPet-SUMO1-YPet FRET cleavage. inhibition, % at 10 µM;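 active = inhibition at least 30% at 10 µM, raw YFP signal under a set limit, fluorescence ratio 0.5 to 1.5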
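Assay system – human recombinant His6-tagged SENP1 catalytic domain enzyme · Input – SENP1 enzyme, 20 pM final · Buffer or medium – Tris pH 8 buffer plus EDTA, NaCl, BME, BSA, NP40, catalase · Schedule – 50 min reaction at room temperature · Technique – FRET read of cyan and yellow fluorescence · Control set – no-enzyme wells low, DMSO-plus-enzyme wells high control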
SENP8 conf – human SENP8 inhibition, confirmed. actives 40% (n = 6,200). Recombinant SENP8, Z-RLRGG-aminoluciferin luminescence, 60 min. AID 488912. shares compounds with SENP7 inh. inhibition, % at 12.5 µM;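 active = mean inhibition across replicates above about 50%, limit read from the data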
SENP6 confirm – confirmation of human SENP6 protease inhibitors. shares compounds with SENP7 inh. recombinant SENP6, Z-RLRGG-aminoluciferin luminescence. inhibition, % at 12.5 µM. actives 58% (n = 6,200). AID 488915
SENP7 confirm – human SENP7 inhibition, confirmed. recombinant SENP7, Z-RLRGG-aminoluciferin luminescence, 40 min. AID 488917. actives 69% (n = 6,200). inhibition, % at 12.5 µM. shares compounds with SENP7 inh
Casp3 SENP sel – selectivity test for SENP inhibitors: human caspase-3 inhibition | shares compounds with SENP7 inh | purified caspase-3, Z-DEVD-aminoluciferin luminescence, 60 min | inhibition, % at 12.5 µM | actives 60% (n = 6,200) | AID 488918;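 active = mean inhibition above about 50%, limit read from the data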
SENP luc ctr – interferes with luciferase luminescence in SENP counter-screen; shares compounds with SENP7 inh; Pre-incubated SENP8/Z-RLRGG-aminoluciferin, luciferase luminescence interference; inhibition, % at 12.5 µM; actives 39% (n = 6,200); AID 488919;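 active = mean inhibition above about 50% when retested at one dose, limit read from the data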
Of the large screens only hits and unclear results are named; the others gave an inactive call (follow-up assays come after a bar, where shown).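 Rule for the calls, unless noted: active = mean inhibition above about 50% in the one-dose retest (limit read from the data); inactive = the rest.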

Cc1ccc(N2C(=O)c3ccccc3C2Nc2ccccc2F)nc1 (stereo not given)	none
O=C(O)c1cccc(NC(=O)c2ccc3c(c2)C(=O)N(C2CCCCC2)C3=O)c1	SENP6 inh 95, SENP7 inh 97, SENP8 block-2 93 | SENP8 conf 83 | SENP6 confirm 81 | SENP7 confirm 100 | Casp3 SENP sel 62 | SENP luc ctr inactive
COc1cccc(C(=O)Oc2ccc3ccc(O)cc3c2)c1	SENP6 inh 69 (no result: SENP8 block-1, SENP1 inh) | SENP8 conf inactive | SENP6 confirm 64 | SENP7 confirm 80 | Casp3 SENP sel inactive | SENP luc ctr inactive
COCC(=O)Nc1sc2c(c1C(=O)OC)CCCC2	none
CC(C)(C)c1cc(C(=O)N/N=C/c2ccc(-c3ccccc3[N+](=O)[O-])o2)n[nH]1	SENP6 inh 52.3 | SENP8 conf inactive | SENP6 confirm inactive | SENP7 confirm inactive | Casp3 SENP sel inactive | SENP luc ctr inactive
CCc1nc2ccc(C(=O)NCCC(C)C)cn2c1N(CCN(C)C)CC1CC1	none (no result: SENP6 inh, HSP90 refold inh, SENP7 inh, SENP8 block-2)
CC(NC(=O)c1ccc2c(c1)OCO2)C(c1cccs1)N1CCN(c2ccccc2)CC1 (stereo not given)	none
CC(C)(C)OC(=O)NCCCC1=CC2=CC(=O)C(C)(OC(=O)C3CCCC3)C(=O)C2=CO1 (stereo not given)	none (no result: HSP90 refold inh, SENP8 block-1, SENP1 inh)
Cc1ccsc1C(=O)OCC(=O)Nc1sccc1C(N)=O	SENP7 inh 66.8 | SENP8 conf 56.1 | SENP6 confirm 58.0 | SENP7 confirm 78.9 | Casp3 SENP sel 66.8 | SENP luc ctr inactive
Cc1cc2nc(SCC(=O)N(C)C)c3c(c2cc1C)CCCC3	none
CCOc1cc(CNCc2cccnc2)cc(Br)c1OCC(N)=O	none
Cc1ccc(-c2csc(N/N=C/c3ccco3)n2)cc1	none
CCC(C(=O)OCCOCCN(CC)CC)c1ccccc1 (stereo not given)	none
CCCCc1ccc(NC(=O)c2cnccn2)cc1	SENP6 inh 85.4, HSP90 refold inh 16.8, SENP7 inh 92.3, SENP8 block-2 85.2 | SENP8 conf 92.4 | SENP6 confirm 94.6 | SENP7 confirm 100.9 | Casp3 SENP sel 85.9 | SENP luc ctr 58.5
O=C(Nc1ccc2c(c1)CCC2)c1ccccc1	SENP6 inh 84.3, SENP7 inh 88.0, SENP8 block-2 82.0 | SENP8 conf 90.0 | SENP6 confirm 88.8 | SENP7 confirm 98.1 | Casp3 SENP sel 87.8 | SENP luc ctr 86.9
O=C(N/N=C\C=C\c1ccc2c(c1)OCO2)c1ccc(F)cc1	none
Cc1cc(/C=C2\Cc3ccccc3C2=O)c(C)n1-c1ccccc1	SENP8 block-2 65 | SENP8 conf inactive | SENP6 confirm 91 | SENP7 confirm 97 | Casp3 SENP sel 68 | SENP luc ctr inactive
CCc1ccc(C(=O)C(C)OC(=O)C2COc3ccccc3O2)cc1 (stereo not given)	none
COc1ccc(/C=C2\Oc3cc(OCC(N)=O)ccc3C2=O)cc1OC	none
O=C(O)c1cccc2c1C(=O)c1ccccc1-2	none
Nc1cc(Cl)nc(N/N=C/c2ccc([N+](=O)[O-])cc2)n1	none
C/C(=N/OC(=O)c1ccccc1Br)c1ccc(C)cc1	SENP6 inh 61 | SENP8 conf inactive | SENP6 confirm inactive | SENP7 confirm 72 | Casp3 SENP sel inactive | SENP luc ctr inactive
COc1cccc(N=Nc2c(=O)[nH]n3c(=O)c4c([nH]c23)CCC4)c1	none
O=c1c2ccccc2sn1-c1ccc(F)cc1	SENP6 inh 82, SENP8 block-2 74 (no result: HSP90 refold inh) | SENP8 conf 84 | SENP6 confirm 84 | SENP7 confirm 96 | Casp3 SENP sel 91 | SENP luc ctr 84
